Reference: ChEMBL document CHEMBL4138089, “Novel Imidazo[4,5-c][1,2,6]thiadiazine 2,2-dioxides as antiproliferative trypanosoma cruzi drugs: Computational screening from neural network, synthesis and in vivo biological properties” (Eur J Med Chem, 2017)
The source made the active and inactive calls. The rule behind the calls is not given here.

Experiments:
Trypanosoma cruzi [1] = assay: Growth inhibition of Trypanosoma cruzi Tulahuen 2 epimastigotes at 25 uM after 5 days relative to control; assay type: functional; settings: Tulahuen 2, 120 h, read-out: GI
Trypanosoma cruzi [2] = assay: Antitrypanosomal activity against Trypanosoma cruzi Tulahuen 2 epimastigotes after 5 days; assay type: functional, organism-based; settings: Tulahuen 2, 120 h
J774 = assay: Cytotoxicity against mouse J774 cells assessed as reduction in cell viability after 48 hrs by MTT assay; assay type: cell-based; settings: J774, 48 h
Procedure, shortened: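 J774 macrophages, 37°C, 5% CO2, 48 h with compounds in DMSO at 100, 200 and 400 μM. Viability from mitochondrial activity by MTT/formazan.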

[3] = Selectivity index, ratio of IC50 for mouse J774 cells to IC50 for Trypanosoma cruzi Tulahuen 2 epimastigotes; assay type: toxicity; settings: J774 cells versus Trypanosoma cruzi Tulahuen 2 epimastigotes, read-out: Ratio IC50
Trypanosoma cruzi [4] = assay: Growth inhibition of Trypanosoma cruzi clone CL B5 epimastigotes at 25 uM after 72 hrs by beta-galactosidase reporter gene assay relative to control; assay type: functional; settings: clone CL B5, 72 h, read-out: GI
Trypanosoma cruzi [5] = assay: Antitrypanosomal activity against Trypanosoma cruzi clone CL B5 epimastigotes at 25 uM after 72 hrs by beta-galactosidase reporter gene assay; assay type: functional, organism-based; settings: clone CL B5, 72 h
L929 = assay: Cytotoxicity against mouse NCTC-929 cells assessed as reduction in cell viability after 48 hrs by resazurin dye-based assay; settings: L929, 48 h
Procedure, shortened: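 NCTC-929 fibroblasts, 15,000 cells/well in MEM, attached 3 h at 37°C/5% CO2, then compounds in fresh medium 48 h. Resazurin (2 mM stock in PBS, pH 7.0) added for 3 h more; fluorescence ex 535/em 590 nm. Growth and medium controls on each plate.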

[6] = Selectivity index, ratio of IC50 for mouse NCTC-929 cells to IC50 for Trypanosoma cruzi clone CL B5 epimastigotes; assay type: toxicity; settings: read-out: Ratio IC50
[7] = biological target: Cruzipain (Trypanosoma cruzi) (UniProt P25779); assay: Inhibition of Trypanosoma cruzi cruzipain at 100 uM using Bz-Pro-Phe-Arg-p-NA as a chromogenic substrate preincubated for 10 mins followed by substrate addition measured for 5 mins by spectrophotometer relative to control
Procedure, shortened: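 Cruzipain preincubated 10 min at ambient temperature in 50 mM Tris-HCl pH 7.6 with 10 mM mercaptoethanol and 25, 50 or 100 μM inhibitor (DMSO). Bz-Pro-Phe-Arg-p-NA then added at 150 μM final, A410 followed for 5 min. Controls carry the same DMSO level and define 100% activity.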

Trypanosoma cruzi [8] = assay: Growth inhibition of Trypanosoma cruzi clone CL B5 amastigotes harboring lacZ derived from infected mouse NCTC-929 cells at 25 uM after 7 days by beta-galactosidase reporter gene assay relative to control; assay type: functional; settings: clone CL B5, NCTC-929, 168 h, read-out: GI
Procedure, shortened: (§1)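 NCTC-929 fibroblasts seeded 10,000 cells/well in MEM, attached 2-3 h at 37°C, 5% CO2, then infected with NCTC-929-derived CL-B5 lacZ trypomastigotes (1:6 cells:parasites) for 24 h at 33°C. Washed in PBS, drug in DMSO added in fresh medium, 7 days at 33°C. CPRG (400 µM, pH 7.4, 3% Triton X-100) added, 3 h at 37°C, A595. PGIa computed against infected untreated wells after subtracting uninfected-cell background. IC50a derived from PGIa.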

Trypanosoma cruzi [9] = assay: Antitrypanosomal activity against Trypanosoma cruzi clone CL B5 amastigotes harboring lacZ infected in mouse NCTC-929 cells after 7 days by beta-galactosidase reporter gene assay; assay type: functional, organism-based; settings: clone CL B5, NCTC-929, 168 h; procedure, shortened: as §1
Salmonella typhimurium [10] = assay: Genotoxicity in Salmonella typhimurium TA98 up to 500 ug/plate in absence of mouse liver S9 fraction by Ames test; assay type: toxicity, organism-based; settings: salmonella enterica subsp. enterica serovar typhimurium
Procedure, shortened: (§2)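 TA98 by direct plate incorporation on minimal glucose agar with Vogel-Bonner E; toxicity to the strain checked first. Compounds in DMSO, in triplicate, top dose 500 µg/plate; ± Aroclor-induced mouse liver S9 (500 µL). Positive controls 4-nitro-o-phenylenediamine 20.0 µg/plate (no S9), 2-aminofluorene 10.0 µg/plate (S9); DMSO negative. Manual revertant counts, mean of two experiments ±SD; mutagenic if ≥2× negative control at two consecutive doses.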

Salmonella typhimurium [11] = assay: Genotoxicity in Salmonella typhimurium TA98 up to 500 ug/plate in presence of mouse liver S9 fraction by Ames test; assay type: toxicity, organism-based; settings: salmonella enterica subsp. enterica serovar typhimurium; procedure, shortened: as §2
Cruzipain = Cruzipain (Trypanosoma cruzi, UniProt P25779); assay: Inhibition of Trypanosoma cruzi cruzipain using Bz-Pro-Phe-Arg-p-NA as a chromogenic substrate preincubated for 10 mins followed by substrate addition measured for 5 mins by spectrophotometry
Procedure, shortened: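 Cruzipain preincubated 10 min at ambient temperature in 50 mM Tris-HCl pH 7.6 with 10 mM mercaptoethanol and 25, 50 or 100 μM inhibitor (DMSO). Controls carry the same DMSO level and define 100% activity.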

Mus musculus = assay: Antitrypanosomal activity against bloodstream forms of Trypanosoma cruzi Y infected in NMRI mouse assessed as decrease in number of blood trypomastigotes at 100 mg/kg, po administerd for 5 consecutive days starting from day 5 post infection measured from 4th day of treatment; assay type: functional, organism-based
Trypanosoma cruzi [12] = assay: Antitrypanosomal activity against bloodstream forms of Trypanosoma cruzi Y infected in NMRI mouse assessed as mouse survival at 100 mg/kg, po administerd for 5 consecutive days starting from day 5 post infection; settings: 720 h

Sequence of Cruzipain (P25779 whole entry): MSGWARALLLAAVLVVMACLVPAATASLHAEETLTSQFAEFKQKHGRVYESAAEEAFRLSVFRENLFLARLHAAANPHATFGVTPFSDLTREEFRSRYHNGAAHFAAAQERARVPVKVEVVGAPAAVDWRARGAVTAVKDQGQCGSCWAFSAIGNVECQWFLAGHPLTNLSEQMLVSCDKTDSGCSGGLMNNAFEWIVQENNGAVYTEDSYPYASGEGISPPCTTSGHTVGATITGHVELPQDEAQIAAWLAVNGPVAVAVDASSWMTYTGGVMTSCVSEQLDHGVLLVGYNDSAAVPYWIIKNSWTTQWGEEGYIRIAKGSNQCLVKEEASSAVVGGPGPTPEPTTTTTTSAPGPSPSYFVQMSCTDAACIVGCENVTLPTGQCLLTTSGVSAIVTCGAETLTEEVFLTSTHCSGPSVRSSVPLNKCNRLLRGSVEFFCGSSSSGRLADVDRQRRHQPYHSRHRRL
Sequence of Cruzipain (Trypanosoma cruzi) (P25779 123-467 limits assumed): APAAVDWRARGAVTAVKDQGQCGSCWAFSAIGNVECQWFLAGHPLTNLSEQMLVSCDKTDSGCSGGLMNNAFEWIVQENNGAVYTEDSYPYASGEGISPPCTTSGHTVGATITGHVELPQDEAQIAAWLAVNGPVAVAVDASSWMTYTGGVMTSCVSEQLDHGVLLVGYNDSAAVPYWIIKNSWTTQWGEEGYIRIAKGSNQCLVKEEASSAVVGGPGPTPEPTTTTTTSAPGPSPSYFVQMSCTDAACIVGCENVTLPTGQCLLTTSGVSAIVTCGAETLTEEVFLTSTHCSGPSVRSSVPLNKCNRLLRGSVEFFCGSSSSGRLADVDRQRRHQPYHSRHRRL

Row | Compound | inhibition of growth at 25 µM (Trypanosoma cruzi [1]) [%] | IC50 (Trypanosoma cruzi [2]) [µM] | selectivity ratio [3] | inhibition of growth at 25 µM (Trypanosoma cruzi [4]) [%] | other results
1 | NC1=NS(=O)(=O)Nc2nc(-c3cccnc3)[nH]c21 | 37.5 | > 25 |  |  | 
2 | NC1=NS(=O)(=O)Nc2nc(CCc3ccccc3)[nH]c21 | 73.6 | 11.5 | > 34.8 | 51.1 | IC50 (J774): > 400 µM; IC50 (Trypanosoma cruzi [5]): 17.5 µM; IC50 (L929): > 256 µM; selectivity ratio [6]: > 14.6; inhibition [7]: 39%
3 | NC1=NS(=O)(=O)Nc2nc(-c3ccsc3)[nH]c21 | 51.3 | 22.2 |  |  | 
4 | NC1=NS(=O)(=O)N(Cc2ccccc2)c2nc(C3CCCCC3)n(Cc3ccccc3)c21 | 45.7 | 28.7 |  |  | 
5 | CC1CS(=O)(=O)CCN1/N=C/c1ccc([N+](=O)[O-])o1 (stereo unspecified) [NIFURTIMOX] |  |  | 41 | 82.2 | inhibition of growth at 25 µM (Trypanosoma cruzi [8]): 100%; IC50 (L929): > 256 µM; selectivity ratio [6]: > 71.1; IC50 (Trypanosoma cruzi [9]): < 0.5 µM
6 | NC1=NS(=O)(=O)N(Cc2ccc(Cl)cc2)c2nc(C3CCCCC3)[nH]c21 | 0 | > 25 |  |  | 
7 | NC1=NS(=O)(=O)Nc2nc(-c3ccccc3F)[nH]c21 | 57.8 | 20.2 |  |  | 
8 | CN1c2nc(-c3ccsc3)[nH]c2C(N)=NS1(=O)=O | 46.3 | 26.2 |  |  | 
9 | NC1=NS(=O)(=O)N(Cc2ccccc2)c2nc(-c3ccccc3)[nH]c21 | 41.6 | 29.5 |  |  | 
10 | NC1=NS(=O)(=O)Nc2nc(C3CCOC3)[nH]c21 (stereo unspecified) | 56.4 | 20.3 |  |  | 
11 | CN1c2nc(-c3ccccc3)[nH]c2C(N)=NS1(=O)=O | 58 | 16.7 | 7.7 | 11.3 | IC50 (J774): 128 µM; IC50 (Trypanosoma cruzi [5]): > 25 µM; inhibition [7]: 27.4%; Activity (Salmonella typhimurium [10]): Non-Toxic; Activity (Salmonella typhimurium [11]): Non-Toxic
12 | NC1=NS(=O)(=O)Nc2nc(C3CCCCC3)[nH]c21 | 72.3 | 12.7 to 16.2 | > 25 | 54.8 | inhibition of growth at 25 µM (Trypanosoma cruzi [8]): 0%; IC50 (Trypanosoma cruzi [5]): 2.5 µM; IC50 (L929): > 256 µM; selectivity ratio [6]: > 102; IC50 (Cruzipain): 12 µM; Activity (Mus musculus): inactive
13 | NC1=NS(=O)(=O)N(Cc2ccccc2)c2nc(-c3ccccc3)n(Cc3ccccc3)c21 | 100 | 4.5 | 22 | 60.8 | inhibition of growth at 25 µM (Trypanosoma cruzi [8]): 90.2%; IC50 (J774): 100 µM; IC50 (Trypanosoma cruzi [5]): 3.6 µM; IC50 (L929): < 64 µM; selectivity ratio [6]: < 17.8; IC50 (Cruzipain): 81 µM; Activity (Mus musculus): Active; Activity (Salmonella typhimurium [10]): Non-Toxic; Activity (Salmonella typhimurium [11]): Non-Toxic; survival at 100 mg/kg (Trypanosoma cruzi [12]): 87.5%
14 | CCc1nc2c([nH]1)C(N)=NS(=O)(=O)N2 | 43 | 28.5 |  |  | 
15 | O=C(Cn1ccnc1[N+](=O)[O-])NCc1ccccc1 [BENZNIDAZOLE] |  |  |  | 49 | inhibition of growth at 25 µM (Trypanosoma cruzi [8]): 100%; IC50 (L929): > 256 µM; selectivity ratio [6]: > 9.4; IC50 (Trypanosoma cruzi [9]): 0.8 µM
16 | NC1=NS(=O)(=O)Nc2nc(C3CCCC3)[nH]c21 | 42.2 | 28.9 |  |  | 
17 | NC1=NS(=O)(=O)N(Cc2ccc(Cl)cc2)c2nc(-c3ccccc3F)[nH]c21 | 86.3 | 7 | < 14.2 | 42.1 | IC50 (J774): < 100 µM; IC50 (Trypanosoma cruzi [5]): > 25 µM; IC50 (Cruzipain): 86 µM
18 | NC1=NS(=O)(=O)Nc2nc(Cc3ccccc3)[nH]c21 | 59.7 | 12.7 to 16.2 | > 31 | 17.7 | IC50 (Trypanosoma cruzi [5]): > 25 µM; IC50 (Cruzipain): 23 µM; Activity (Salmonella typhimurium [10]): Non-Toxic; Activity (Salmonella typhimurium [11]): Non-Toxic
19 | CN(C)c1ccc(-c2nc3c([nH]2)C(N)=NS(=O)(=O)N3)cc1 | 42.8 | 28.5 |  |  | 
20 | Cc1nc2c([nH]1)C(N)=NS(=O)(=O)N2 | 38.7 | > 25 |  |  | 
21 | NC1=NS(=O)(=O)Nc2[nH]c(-c3ccccc3)nc21 | 39.6 | > 25 |  |  | 
22 | NC1=NS(=O)(=O)Nc2nc(-c3ccc([N+](=O)[O-])o3)[nH]c21 | 31.3 | > 25 |  |  | 
